Where “and” joins values, the source holds several entries; their conditions need not be identical. Identical values can stand only once. Like-named read-outs stand apart in the source and are kept apart here.
Legend:
[1] = tested on: metastatic renal cell carcinoma; conditions: mRCC; cited from earlier work
[2] = Cabozantinib plasma PK monitoring; assay type: in vivo, human
[3] = PK/PD relation for efficacy: cabozantinib PK at progressive disease; assay type: in vivo, human; conditions: human, plasma, oral
[4] = tested on: metastatic renal cell carcinoma; test: as above; assay type: in vivo, human
[5] = assay type: in vivo, human; conditions: for AUC: human, plasma, oral
[6] = Adverse events in the study cohort; assay type: in vivo, human
Procedure, shortened: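 Clinical examination and blood tests every 4-6 weeks. Adverse events graded by CTCAE v5.0. Relevant toxicity defined as grade 3-4, or grade 2 requiring dose reduction or discontinuation. Each patient counted once for toxicity.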

[7] = tested on: metastatic renal cell carcinoma; conditions: METEOR trial; cited from earlier work
[8] = tested on: metastatic renal cell carcinoma; conditions: CABOSUN trial, cited from earlier work
[9] = tested on: metastatic renal cell carcinoma; conditions: CheckMate 9ER PK/PD study, Cavg up to day 1 of cycle 7; cited from earlier work
[10] = cited from earlier work
[11] = cited from earlier work; remark: listed apart in the source
[12] = cited from earlier work; remark: listed apart in the source
[13] = SD/PR patients (disease control)
[14] = patients with progressive disease (PD)
[15] = patients with relevant toxicity
[16] = patients without relevant toxicity
[17] = most frequent G3 toxicities, of the 30 patients
[18] = of the 30 patients with relevant toxicity

Q: Which “Css,trough associated with PD” value [1] does the source give for `Cc1ccc(Nc2nccc(N(C)c3ccc4c(C)n(C)nc4c3)n2)cc1S(N)(=O)=O` [Pazopanib] here?
A: < 15 µg/mL

Q: What about the “Css,trough associated with PR/SD” value [1] of the same compound?
A: ≥ 15 µg/mL

Q: And the “Css,trough associated with longer PFS and greater tumor shrinkage” value [1]?
A: ≥ 20.5 µg/mL

Q: Which results are given for `CNC(=O)c1ccccc1Sc1ccc2c(/C=C/c3ccccn3)n[nH]c2c1` [Axitinib]?
A: AUC at 4 weeks from treatment start associated with better OS and PFS [1]: > 300 ng·h/mL and 154 to 620 ng·h/mL; Css,trough associated with longer OS [1]: • >5 ng/ml associated with longer OS; Css,trough associated with ≥G2 asthenia [1]: > 7.1 ng/mL

Q: Which “Mean Ctrough at 40 mg daily (SD)” value ([2]; 40 mg daily) does the source give for `COc1cc2nccc(Oc3ccc(NC(=O)C4(C(=O)Nc5ccc(F)cc5)CC4)cc3)c2cc1OC` [cabozantinib] here?
A: 565 (283) ng/ml

Q: And the “Median Ctrough at 40 mg daily (IQR)” value ([2]; 40 mg daily)?
A: 477 (366-649) ng/ml

Q: And the “Mean Ctrough at 60 mg daily (SD)” value ([2]; 60 mg daily)?
A: 667 (375) ng/ml

Q: What about the “Median Ctrough at 60 mg daily (IQR)” value ([2]; 60 mg daily) of the same compound?
A: 564 (402-777) ng/ml

Q: What about the AUC ([2]; human, plasma, oral, Mean AUC (SD), whole population, from population PK model) of the same compound?
A: 20900 ng·h/mL

Q: What about the “Median measured cabozantinib plasma concentration” value ([2]; median daily dose 40 mg, median time 38 weeks) of the same compound?
A: 500 ng/mL

Q: And the “Median Ctrough (IQR)” value ([2]; whole population)?
A: 500.2 (365.5-742.5) ng/ml

Q: What about the “Mean Cmeas (measured blood concentration)” value ([2]; whole population, 76 mRCC patients, steady state, at least 8 h from last dose) of the same compound?
A: 598.3 ng/mL

Q: What about the “Mean Ctrough (SD)” value ([2]; whole population, Ctrough estimated from Cmeas by formula) of the same compound?
A: 597.7 ng/ml and 597.7 (363.9) ng/ml

Q: And the “Mean Cl/F (SD)” value ([2]; whole population, from population PK model)?
A: 2.5 L/h

Q: And the AUC ([3]; Mean AUC (SD), SD/PR patients (disease control))?
A: 24600 ng·h/mL

Q: What about the AUC ([3]; Mean AUC (SD), patients with progressive disease (PD)) of the same compound?
A: 17700 ng·h/mL

Q: What about the AUC ([3]; Median AUC (IQR), SD/PR patients (disease control)) of the same compound?
A: 20000 ng·h/mL

Q: What about the AUC ([3]; Median AUC (IQR), patients with progressive disease (PD)) of the same compound?
A: 16000 ng·h/mL

Q: What about the “Number of PR observed” value ([4]; RECIST 1.1) of the same compound?
A: 7 patients

Q: What about the “Ctrough threshold to detect disease progression (drug efficacy threshold)” value ([4]; ROC curve) of the same compound?
A: 536.8 ng/mL

Q: And the “Mean Cl/F (SD)” value [4, 13]?
A: 2.01 L/h

Q: And the “Mean Ctrough (SD)” value [4, 13]?
A: 788.5 ng/mL

Q: What about the “Median Cl/F (IQR)” value [4, 13] of the same compound?
A: 2.9 L/h

Q: What about the “Proposed target Ctrough for efficacy in TDM” value ([4]; mRCC, real-life TDM) of the same compound?
A: > 530 ng/mL

Q: And the “Number of patients with progressive disease” value ([4]; of 76 patients, RECIST 1.1, at data cut-off)?
A: 35 patients and 34 patients

Q: And the “Patients with PR observed” value ([4]; of patients, RECIST 1.1)?
A: 9.2%

Q: And the “Mean Cl/F (SD)” value [4, 14]?
A: 2.86 L/h

Q: What about the “Mean Ctrough (SD)” value [4, 14] of the same compound?
A: 465.6 ng/mL

Q: And the “Median Cl/F (IQR)” value [4, 14]?
A: 2 L/h

Q: What about the “Median Ctrough (IQR)” value [4, 14] of the same compound?
A: 406 ng/mL

Q: What about the “Ctrough threshold to detect relevant toxicity” value ([5]; ROC curve) of the same compound?
A: 617.7 ng/mL

Q: And the AUC ([5]; Mean AUC (SD), patients with relevant toxicity)?
A: 28600 ng·h/mL

Q: What about the AUC ([5]; Mean AUC (SD), patients without relevant toxicity) of the same compound?
A: 19800 ng·h/mL

Q: What about the AUC ([5]; Median AUC (IQR), patients with relevant toxicity) of the same compound?
A: 21000 ng·h/mL

Q: What about the AUC ([5]; Median AUC (IQR), patients without relevant toxicity) of the same compound?
A: 16000 ng·h/mL

Q: What about the Cmeas [5, 15] of the same compound?
A: 732 ng/mL

Q: What about the “Median Ctrough (IQR)” value [5, 15] of the same compound?
A: 693 ng/mL

Q: And the “Mean Ctrough (SD)” value ([5]; patients with relevant toxicity (G3-4, or G2 requiring DR or DD))?
A: 950.2 ng/mL

Q: What about the Cmeas [5, 16] of the same compound?
A: 531 ng/mL

Q: What about the “Mean Ctrough (SD)” value [5, 16] of the same compound?
A: 574.1 ng/mL

Q: What about the “Median Ctrough (IQR)” value [5, 16] of the same compound?
A: 521 ng/mL

Q: And the G3 cutaneous rash [6, 17]?
A: 16.7%

Q: And the “G3 hand-foot syndrome (HFS)” value [6, 17]?
A: 26.7%

Q: What about the G3 hypertension [6, 17] of the same compound?
A: 50%

Q: And the G3 vomiting [6, 17]?
A: 10%

Q: What about the “Number of patients who experienced a relevant toxicity” value ([6]; of 76 patients, at data cut-off) of the same compound?
A: 30 patients

Q: And the “Patients with G2 event requiring a dose reduction (DR)” value [6, 18]?
A: 20%

Q: What about the “Patients with G2 event requiring a drug discontinuation (DD)” value [6, 18] of the same compound?
A: 26.7%

Q: And the “Patients with at least one G2 event requiring a DD or a DR” value [6, 18]?
A: 46.7%

Q: What about the “Patients with at least one G3 toxicity” value [6, 18] of the same compound?
A: 53.3%

Q: And the G4 toxicity ([6]; study cohort)?
A: No patient

Q: What about the “Dose reduction (DR) rate” value [7] of the same compound?
A: 60%

Q: What about the “Drug discontinuation (DD) rate” value [7] of the same compound?
A: 9%

Q: And the “Grade 3-4 adverse event rate” value [7]?
A: 74%

Q: And the “PFS, ORR and OS versus everolimus” value [7]?
A: superiority over everolimus

Q: What about the “PFS and ORR versus first-line standard sunitinib” value ([8]; first-line mRCC) of the same compound?
A: superior to first-line standard sunitinib

Q: What about the “Dose reduction (DR) rate” value [8] of the same compound?
A: 46%

Q: And the “Drug discontinuation (DD) rate” value [8]?
A: 16%

Q: What about the “Grade 3-4 adverse event rate” value [8] of the same compound?
A: 67%

Q: And the “Effect of average cabozantinib concentration (Cavg) on PFS” value [9]?
A: no effect

Q: What about the “Individual predicted average cabozantinib concentration at steady state” value ([10]; 20 mg daily) of the same compound?
A: 375 ng/mL

Q: What about the “Individual predicted average cabozantinib concentration at steady state” value ([10]; 40 mg daily) of the same compound?
A: 750 ng/mL

Q: And the “Individual predicted average cabozantinib concentration at steady state” value ([10]; 60 mg daily)?
A: 1125 ng/mL

Q: And the “Cl/F, patients with a lower Cl/F” value ([10]; after oral administration)?
A: 1.3 L/h

Q: And the “Cl/F, patients with a standard Cl/F” value ([10]; after oral administration)?
A: 2.3 L/h

Q: What about the “Biopharmaceutics Classification System class” value [11] of the same compound?
A: Class II

Q: And the “Cellular permeability in vivo” value [11]?
A: high

Q: What about the “Effect of PPI administration on cabozantinib efficacy and clinical PK” value [12] of the same compound?
A: no relevant effect

Q: With `CCN(CC)CCNC(=O)c1c(C)[nH]c(/C=C2\C(=O)Nc3ccc(F)cc32)c1C` [Sunitinib] as the compound, how does the AUCss and efficacy [1] read?
A: • Lower in PD patients compared with AUCss at treatment start.

Q: What about the “AUCss associated with higher grade 3-4 toxicity” value [1] of the same compound?
A: • >2150 ng/ml/h higher grade 3-4 toxicity

Q: What about the “Css,trough associated with longer PFS and TTF” value [1] of the same compound?
A: < 100 ng/mL

Q: What about the “Css,trough associated with worse outcomes” value [1] of the same compound?
A: > 100 ng/mL
